# Screening data as filed in PubChem BioAssay.
# GPR7 antagonist: GPR7 receptor antagonists, primary screen, cell-based, fluorescence, single concentration. GPR7-expressing cells, fluorescence antagonist assay. inhibition, % at 4.4 µM. hit rate 1.1% among 290,000. AID 1861, 2009; in the data active = inhibition above about 16%, passing the limit was not always enough;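 also: cells stimulated with the agonist NPW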
# Target sequence (P48145 whole entry, looked up): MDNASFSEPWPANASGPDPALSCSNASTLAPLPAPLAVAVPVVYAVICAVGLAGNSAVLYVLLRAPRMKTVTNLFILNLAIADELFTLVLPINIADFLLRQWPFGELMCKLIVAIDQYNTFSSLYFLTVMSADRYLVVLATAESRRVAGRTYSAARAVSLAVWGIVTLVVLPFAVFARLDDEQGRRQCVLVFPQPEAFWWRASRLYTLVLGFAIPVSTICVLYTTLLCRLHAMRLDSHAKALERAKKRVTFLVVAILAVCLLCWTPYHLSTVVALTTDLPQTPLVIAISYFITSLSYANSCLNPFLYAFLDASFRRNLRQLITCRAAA
# EBNA-1 inhibitor: EBNA-1 DNA-binding inhibitors, primary screen, biochemical, fluorescence polarization; hit rate 0.34% among 300,000; AID 1950, 2009; inhibition, % at 14.8 µM; in the data active = inhibition above about 28%
# ZTA DNA inh: ZTA (EBV) inhibition in EBNA-1 counter-screen; P03206; ZTA-DNA binding, fluorescence polarization; inhibition, % at 11 µM; hit rate 0.15% among 320,000; in the data active = inhibition above about 33%
# DNA FID counter: compounds displacing fluorescent DNA intercalator, primary screen, artefact control for HCV NS3 helicase inhibitor project, biochemical, FID fluorescence. DNA fluorescent intercalator displacement. AID 1845, 2009. inhibition, % at 7.9 µM. hit rate 0.17% among 290,000; in the data active = inhibition above about 37%;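 also: higher means more ethidium bromide displaced from hairpin DNA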
# NS3 helicase inh: inhibitors of HCV NS3 helicase, primary screen, biochemical, Cy5 molecular beacon fluorescence. NS3 helicase DNA unwinding. inhibition, % at 10.9 µM. hit rate 0.56% among 290,000;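 active = inhibition above the mean of all tested compounds plus 3 SD, set per campaign, cut at about 35% in these data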
#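 System: Hepatitis C virus NS3 helicase domain fragment enzyme | Reagent: Annealed dual-labelled DNA beacon duplex, ATP-started | Compound dosing: 10.9 µM single point, 0.8% DMSO | Incubation: 1 h reaction at 25 °C, ATP-initiated | Technique: Cy5 fluorescence | Evaluation: Percent inhibition from t60/t0 fluorescence ratio | Benchmarks: Low DMSO, high thioflavine S at 110 µM | Replication: Singlicate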
# A number is an active result; i = inactive; nt = no result given. Sampled rows, rich in hits. Any-hit rate of the full collection: about 2%.
SMILES,GPR7 antagonist,EBNA-1 inhibitor,ZTA DNA inh,DNA FID counter,NS3 helicase inh
Cc1cc(Oc2ccc3ccccc3c2)nc(SCC(=O)c2ccccc2)n1,32,i,i,i,i
CCOC(=O)c1cn2nc(SCc3ccccc3)nc2nc1C,i,i,i,i,i
Cc1ccsc1C(=O)C1CCCN(Cc2cccn2-c2ccc(Cl)cn2)C1 (stereo unspecified),39.5,i,i,i,i
c1ccc(CNc2c3ccccc3nc3ccccc23)cc1,i,i,i,i,i
CCOc1ccc(N2CC(NS(=O)(=O)c3cccnc3)CC2=O)cc1 (stereo unspecified),nt,i,i,nt,nt
Oc1cc(-n2cccn2)c(O)cc1-n1cccn1,46,i,i,i,i
CCN(CC)c1ccc2cc(-c3nnc(-c4ccncc4)o3)c(=O)oc2c1,41,nt,nt,i,i
COc1ccc(C(NC(=O)c2c(F)c(F)c(F)c(F)c2F)c2ccccc2)cc1 (stereo unspecified),31.5,i,i,i,i
Cc1cccc(OCc2nc(C#N)c(N3CC(C)CC(C)C3)o2)c1 (stereo unspecified),21,i,i,i,i
COC(=O)Nc1ccc2c(c1)N(C(=O)CCN1CCN3CCCC3C1)c1ccccc1CC2 (stereo unspecified),i,i,i,i,i
COc1cc2[nH]c(=S)n(Cc3ccccc3)c(=O)c2cc1OC,i,i,i,i,i
O=C(NCCc1cn2ccccc2n1)C1CCCCC1,19,i,i,i,i
CCC(=O)N(CCC(c1ccco1)c1ccccc1OC)Cc1cccs1 (stereo unspecified),19,i,i,i,i
Cn1c(CCNC(=O)c2ccco2)nc2cc(NC(=O)c3ccccc3Cl)ccc21,i,i,i,i,i
COc1ccc(CNC(=O)CSc2nnc3c(n2)[nH]c2ccc(C)cc23)cc1,i,i,i,i,i
CCOC(=O)C1CCN(C(c2cc(OC)c(OC)c(OC)c2)c2sc3nc(C)nn3c2O)CC1 (stereo unspecified),i,i,i,i,i
COc1cc(C(=S)N2CCCC2)ccc1OS(=O)(=O)c1ccc(NC(C)=O)cc1,i,i,i,i,i
COc1ccccc1-n1c(-c2ccccc2)c[n+]2c1CCc1ccccc1-2,28,i,i,i,i
O=C1CCC(O)CCN1CCSc1ccccc1 (stereo unspecified),i,i,i,i,i
N#Cc1ccsc1NC(=O)c1ccc(Cl)c([N+](=O)[O-])c1,19.9,i,i,i,i
CCN(CC)CCNC(=S)Nc1ccc2nc(N3CCN(CC)CC3)cc(C)c2c1,i,i,i,39,i
CCOc1ccc(C2=C(C=C(C#N)C#N)C(c3ccccc3)c3ccccc3O2)cc1 (stereo unspecified),i,i,i,i,i
O=C(CN1C(=O)/C(=C2\SC(=S)N(CCS(=O)(=O)O)C2=O)c2ccccc21)Nc1cccc(Br)c1,i,i,i,58,i
Cc1cccc(CN2CCN(c3nc4nonc4nc3NC3CC3)CC2)c1,i,i,i,i,i
CSc1cccc(NC(=O)c2cccc3cccnc23)c1,i,i,i,i,i
SMILES,GPR7 antagonist,EBNA-1 inhibitor,ZTA DNA inh,DNA FID counter,NS3 helicase inh
Cc1ccccc1[C@@H](NC(=O)OC(C)(C)C)C(=O)OC(C)(C)C,nt,nt,i,nt,nt
COc1ccccc1/C=C(/CC(=O)NCc1ccc2c(c1)OCO2)c1nc2ccccc2s1,i,36,i,i,i
O=C(NCCCN1CCOCC1)c1ccc(CSc2ccc(Cl)cc2)cc1,i,i,i,38,i
Nc1ncnc(Nc2ccc(F)cc2)n1,i,i,i,i,i
Clc1ccc(-c2nc(NCCCN3CCOCC3)c3ccccc3n2)cc1,i,i,i,48,i
CCN(CC)CCNC(=O)c1ccc2c(c1NCCO)C(=O)c1ccccc1C2=O,i,i,i,42,i
CC1CCCN(C(=O)COC(=O)CNC(=O)c2sc3ccccc3c2Cl)C1 (stereo unspecified),nt,nt,i,nt,nt
O=C(c1ccco1)N1CCN(C(=S)NCc2ccc(F)cc2)CC1,i,i,i,i,i
CCn1c(CNC(=O)c2ccccc2F)cc2cc(C)ccc21,i,nt,nt,i,i
O=C(c1ccc(-c2ccc([N+](=O)[O-])cc2Cl)o1)N1CCOCC1,20.4,i,i,i,i
O=C1OCC2=C1C(c1ccc(F)cc1)c1cc3c(cc1N2)OCO3 (stereo unspecified),18.6,nt,nt,i,i
O=C(NCc1cccnc1)/C(=C\c1ccc(-c2cccc(Cl)c2)o1)S(=O)(=O)c1ccccc1,20.0,i,i,i,i
CC(=O)N1CCN(C(=O)C(Cc2ccccc2)NC(=O)c2ccccc2)CC1 (stereo unspecified),nt,nt,i,nt,nt
